Measured values pooled from the literature.
Each line is one published result; the experiments were not run side by side.
Cell line: HepG2
Effect on: cell growth or viability

SMILES | test | conditions | IC50
Cl.Cl.Nc1nc(-c2cc(F)cc(NC(=O)Nc3cc(F)cc(-c4c[nH]c(N)n4)c3)c2)c[nH]1 | XTT | 24 h | > 256 µg/mL
CCC1(c2ccc(N)cc2)CCC(=O)NC1=O (centres unmarked) | CCK-8 | 48 h | > 50 µM
CC[C@@]1(OC(=O)[C@@H](N)Cc2ccccc2)C(=O)OCc2c1cc1n(c2=O)Cc2cc3cc4c(cc3nc2-1)OCO4 | MTT | – | 0.088 µM
CC1=C(O)C(=O)C=C2C1=CC=C1[C@@]2(C)CC[C@@]2(C)[C@@H]3C[C@](C)(C(=O)O)CC[C@]3(C)CC[C@]12C | MTT | 48 h | 1.23 µM
Cl.O[C@]12C=C(c3nccc4c3[nH]c3ccccc34)[C@@H]3CCN(CCCC/C=C\CC1)C[C@@]31C[C@@H]3/C=C\CCCCN3[C@H]12 | neutral red | 48 h | 1.55 µg/mL
CC[C@@]1(OC(=O)Cc2c(C)n(C(=O)c3ccc(Cl)cc3)c3ccc(OC)cc23)C(=O)OCc2c1cc1n(c2=O)Cc2cc3cc4c(cc3nc2-1)OCO4 | MTT | – | 0.032 µM
O=C(O)CCCc1ccc(N(CCCl)CCCl)cc1 | CCK-8 | 48 h | 15.1 µM
[Cl-].[Cl-].[Co+2] | MTT | 48 h | > 150 µM
CC[C@@]1(OC(=O)[C@H](C)N)C(=O)OCc2c1cc1n(c2=O)Cc2cc3cc4c(cc3nc2-1)OCO4 | MTT | – | 0.101 µM
O=c1ccc2cc3ccoc3cc2o1 | WST-1 | 48 h | 17.2 µM
Cc1c2ccncc2c(C)c2c1[nH]c1ccccc12 | MTT | 72 h | 0.45 µg/mL
N.N.[Cl][Pt][Cl] | MTT | 48 h | 14 µM
COc1c2ccoc2cc2oc(=O)ccc12 | WST-1 | 48 h | 18.1 µM
CC[C@@]1(OC(=O)[C@@H]2CCCN2)C(=O)OCc2c1cc1n(c2=O)Cc2cc3cc4c(cc3nc2-1)OCO4 | MTT | – | 0.263 µM
CC1=C(O)C(=O)C=C2C1=CC=C1[C@@]2(C)CC[C@@]2(C)[C@@H]3C[C@](C)(C(=O)OCCCn4cc(C=O)c5ccccc54)CC[C@]3(C)CC[C@]12C | MTT | 48 h | 1.76 µM
CC[C@@]1(OC(=O)C(C)c2cccc(C(=O)c3ccccc3)c2)C(=O)OCc2c1cc1n(c2=O)Cc2cc3cc4c(cc3nc2-1)OCO4 (some centres unmarked) | MTT | – | 0.364 µM
Nc1nc(-c2cccc(NC(=O)Nc3cccc(-c4c[nH]c(N)n4)c3)c2)c[nH]1 | XTT | 24 h | 850 µM
